Sampled rows, rich in hits. Any-hit rate of the full collection: about 1.9%.
aSyn UTR inh – MLPCN primary screen, SNCA 5' untranslated region; alpha-synuclein 5'UTR reporter, inhibitor activity; AID 1813, 2009; inhibition, % (tested at 7.5 µM); 300,000 tested, 0.82% active; in the data active = inhibition above about 60%;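 note: H4 neuroglioblastoma cells stably carrying SNCA 5'UTR luciferase fusion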
697 NFkB inh – inhibitors of PMA/ionomycin-induced NF-kB reporter, 697 cells, primary screen, B-cell NF-kB inhibitor project, cell-based, luminescence, uHTS; AID 435022, 2010; 697 B-cell NF-kB luciferase reporter, 16 h; inhibition, % at 4 µM; 330,000 tested, 0.33% active; in the data active = inhibition above about 35%
Jurkat NFkB inh – inhibitors of induced NF-kB luciferase reporter, primary screen, TCR NF-kB activation inhibitor project, cell-based, luminescence, uHTS | Jurkat, PMA/ionomycin-induced NF-kB luciferase reporter | inhibition, % at 4 µM | 330,000 tested, 0.53% active | AID 435003, 2010; in the data active = inhibition above about 50%
TAG inh – inhibitors of triacylglycerol accumulation, primary screen, cell-based, uHTS, fluorescence, H9c2; H9c2 cells, Nile Red lipid (TAG) fluorescence; cells loaded with 200 µM oleic acid; inhibition, % at 12.5 µM; 230,000 tested, 0.66% active; AID 651582, 2012;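 active = pattern-corrected inhibition of lipid staining of at least 50% with the nuclear-stain viability signal not falling by more than 50%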
APP 5UTR inh – inhibitors of APP translation via 5'UTR reporter, primary screen, APP 5'UTR luciferase, SH-SY5Y cells; SH-SY5Y APP 5'UTR-luciferase reporter, luminescence; inhibition, % at 2 µM; 190,000 tested, 0.82% active;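 active = inhibition above a set limit, derived from the sample mean plus 3 SD, cut at about 45% in these data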
Lipid droplet – inhibitors of hepatocyte lipid droplet formation, primary screen, imaging, high-throughput imaging, BODIPY stain. AID 1656, 2009. 240,000 tested, 0.4% active. inhibition, % at 6.5 µM. AML12 mouse hepatocytes, oleate lipid droplets;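 active = lipid droplet intensity inhibited by at least 50%, with more than 500 cells counted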
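Material – mouse AML12 hepatocyte cell line, fixed after treatment · Compound dosing – one dose, 6.5 µM compound · Times – compound with oleate, overnight · Measured by – Image-based BODIPY and DAPI two-channel analysis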
Numbers stand for hits; . = inactive; / = no result given.

SMILES	aSyn UTR inh	697 NFkB inh	Jurkat NFkB inh	TAG inh	APP 5UTR inh	Lipid droplet
CC(=O)Nc1ccc(NC(=O)c2sc3nc4n(c(=O)c3c2C)CCCCC4)cc1	76	.	.	.	.	.
COc1ccc(CNCCC(c2ccc(OC(C)C)cc2)c2ccccc2OC)cc1OC (stereo unspecified)	.	.	.	/	/	.
CSCCC(NC(=O)c1ccccc1Br)C(=O)N1CCCC(C(F)(F)F)C1 (stereo unspecified)	.	.	.	.	/	.
CN(C)S(=O)(=O)N(CC(=O)Nc1ccc2ccccc2c1)c1ccccc1	.	.	.	.	.	.
CC(=O)c1ccc(NC(=O)c2noc3c2CCC3)cc1	71	.	.	.	.	.
Nc1ccc(N=Nc2ccccc2)c(N)n1	.	.	.	.	.	.
Cc1ccc(S(=O)(=O)Nc2cc(-c3nn(C)c(=O)c4ccccc34)ccc2N2CCOCC2)cc1	78	.	.	/	.	.
Cc1ccc(S(=O)(=O)N(C)C[C@@H]2OCCCC[C@H](C)Oc3ccc(NC(=O)Nc4ccc(F)cc4)cc3C(=O)N([C@H](C)CO)C[C@H]2C)cc1	/	/	/	.	/	/
CC(C)c1ccc2c(c1)C(N1CCNCC1)Cc1ccc(F)cc1S2 (stereo unspecified)	75	.	.	/	/	/
O=c1c2ccccc2oc2cc(C#CC3(O)CCCCC3)ccc12	77	.	.	.	/	/
Cc1noc(C)c1C(=O)Nc1cc(Cl)ccc1N1CCOCC1	/	.	.	.	/	/
CCOC(=O)CSC1=NC(=O)CS1	.	.	.	.	.	/
O=C1CCC(C(=O)Nc2cccc(S(=O)(=O)N3CCOCC3)c2)N1 (stereo unspecified)	.	.	.	.	.	.
Cc1ccc2c(c1)COc1c3ccc(C(=O)NCC4CC4)cc3nn1-2	.	.	.	/	/	/
CCOC(=O)N1CCN(Cc2cc(Cl)c3cccnc3c2O)CC1	.	.	.	/	83	.
COc1ccc(Nc2cc3n(c(=O)n2)CCc2cc(OC)c(OC)cc2-3)c(C)c1	80	.	.	/	/	.
COC(=O)C(C(=O)OC)C1C=CCN(C(C)=O)C1 (stereo unspecified)	/	/	/	.	/	/
Clc1ccc(-c2cn3nc4c(nc3n2)CCCC4)cc1	88	.	.	.	.	.
NC(=O)c1sc2nc3c(c(-c4ccco4)c2c1N)CCC3	.	.	.	/	.	.
COc1ccc(C(=O)C(CN2CCCC2)c2ccccc2)cc1 (stereo unspecified)	.	.	.	.	86	/
CCCCc1ccc(NC(=O)c2ccc(NS(C)(=O)=O)cc2)cc1	.	.	.	.	.	.
COc1cccc(/C=N/n2c(-c3ccco3)nc3ccccc3c2=O)c1OC	.	.	.	/	.	.
COCC1CCCCN1C(=O)c1cc(COc2ccc3ncccc3c2)on1 (stereo unspecified)	.	.	.	/	/	.
Cc1cnc(Nc2nc3ccccc3o2)nc1C(=O)Nc1cccc(C(F)(F)F)c1	.	.	.	.	.	/
CN1CCN(c2ccc(Cl)cc2NC(=O)c2cc(=O)[nH]c3ccccc23)CC1	/	.	.	.	/	/
SMILES	aSyn UTR inh	697 NFkB inh	Jurkat NFkB inh	TAG inh	APP 5UTR inh	Lipid droplet
CCOC(=O)c1ccc(NC(=O)c2nc[nH]c2C(=O)NCCNC(=O)c2[nH]cnc2C(=O)Nc2ccc(C(=O)OCC)cc2)cc1	/	.	.	135.0	/	/
O=C(CNC(=O)c1ccccc1Br)N/N=C/c1ccccc1O	.	.	.	.	.	.
O=C(OCn1ncc(Br)c(Br)c1=O)c1ccccc1Cl	.	.	.	.	/	.
O=C1/C(=C/c2ccc(F)cc2)CCC1C1CCCC1 (stereo unspecified)	.	.	.	/	.	.
CC(=O)Nc1ccc(Nc2nc(C)c([N+](=O)[O-])c(N(C)c3ccccc3)n2)cc1	86	.	.	.	/	.
Cc1ccc2nc(-c3ccc(N)cc3)sc2c1	90	.	.	.	/	.
O=C(Cc1c(F)cccc1Cl)N1CCN(S(=O)(=O)c2cccs2)CC1	/	.	.	.	/	/
CCC1=Nc2cc(C(=O)NCCN3CCOCC3)ccc2Sc2ccccc21	.	.	.	/	/	.
O=c1[nH]c(-c2cccnc2)nc2sc(-c3ccccc3)cc12	.	.	.	.	75	.
COc1cc2nc(Nc3ccc(C)c(Cl)c3)nc(N)c2cc1OC	99	.	.	/	/	.
O=C(Nc1cccc(Cl)c1)c1nc[nH]c1C(=O)NCCN(CCNC(=O)c1[nH]cnc1C(=O)Nc1cccc(Cl)c1)CCNC(=O)c1[nH]cnc1C(=O)Nc1cccc(Cl)c1	/	.	.	74.6	/	/
O=C(Nc1cccc(Cl)c1)c1nc[nH]c1C(=O)NCCCCNC(=O)c1[nH]cnc1C(=O)Nc1cccc(Cl)c1	/	.	.	65.1	/	/
CCOc1ccc(CN(C)CC(=O)NNC(=O)c2ccc(Cl)cc2)cc1OC	.	.	.	.	.	.
CCCN(C(=O)CSc1nnc(-c2ccc3c(c2)OCO3)o1)C1CCS(=O)(=O)C1 (stereo unspecified)	/	/	/	.	/	/
CCc1nnc(NC(=O)CSc2nc3ccccc3o2)s1	.	.	.	/	47	.
Cc1csc(=O)n1CC(=O)Nc1ccc(C(C)C)cc1	/	.	.	.	/	/
Cn1c(N)c(C(=O)COC(=O)C2Cc3ccccc3CN2S(C)(=O)=O)c(=O)n(C)c1=O (stereo unspecified)	/	/	/	.	/	/
Cc1ccc(-c2nnc(-c3cc(C)on3)o2)cc1	.	.	.	.	/	.
COc1ccc2sc3c(=O)[nH]c4ccccc4c3c2c1	63.0	.	.	.	.	/
CCCC(=O)OCCNc1cc(Sc2nc3ccccc3[nH]2)c2nonc2c1[N+](=O)[O-]	.	.	.	/	74.5	.
COc1cccc(-n2c(=O)c3cc(OC)c(OC)cc3n(CC(=O)Nc3cc(C)[nH]n3)c2=O)c1	.	.	.	/	.	.
Cc1ccc(Cl)c(NC(=O)COC(=O)c2ccccc2C(=O)c2ccc(Cl)c([N+](=O)[O-])c2)c1Cl	.	/	/	/	52	.
COC(=O)c1cc(C(=O)N2CCN(c3ncccn3)CC2)cc([N+](=O)[O-])c1	.	.	.	/	/	.
O=C1C(=C2SCCCS2)CC/C1=C\c1ccc(F)cc1	119.4	.	.	.	.	/
Oc1cccc2cc(Nc3ccccc3)cnc12	/	/	/	69	/	/
SMILES	aSyn UTR inh	697 NFkB inh	Jurkat NFkB inh	TAG inh	APP 5UTR inh	Lipid droplet
COC(=O)c1ccc2nc(Nc3nc4ccc(F)cc4s3)sc2c1	75.1	/	/	/	.	.
CCN(CC)Cc1c(C(=O)N/N=C(\C)c2ccncc2)nnn1-c1nonc1N	.	.	.	/	/	.
O=C(Nc1ccc(N2CCN(C(=O)c3cccs3)CC2)cc1)c1ccco1	.	.	.	/	/	.
CN1CCN(C2Cc3ccc(F)cc3Sc3cc(F)c(Cl)cc32)CC1 (stereo unspecified)	102	.	.	.	/	/
O=C(/C=C/Nc1ccc(F)c(F)c1)c1ccc(Br)cc1	.	.	.	.	.	.
CC(C)(C)N(Cc1ccccc1)C(=O)COC(=O)C1=NN(c2ccccc2)C(=O)CC1	/	.	.	.	/	/

Bioassay records: PubChem BioAssay, several laboratories
